Screening data from PubChem BioAssay.
PAX8 reporter = inhibitors of PAX8 transcriptional activity in RMG-I cells. RMG-I TPO-luciferase reporter, SteadyGlo, 24 h. inhibition, % at 12.6 µM. 360,000 tested, 1.2% active;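 active = mean replicate inhibition at least 60% with every replicate also reaching 60%; inconclusive = only one of the two criteria is met; inactive = mean below 60% and not all replicates reaching 60%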;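 also: luciferase light reporting Pax8 driven TPO promoter activity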
PGC1a acetyl inh = lowers PGC1a acetylation signal in U2OS cells; 350,000 tested, 0.17% active; AID 651687; AlphaScreen anti-acetyl-lysine; with virally co-expressed GCN5 acetyltransferase; inhibition, % at 15.6 µM;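 active = every replicate shows inhibition of at least 40%; inconclusive = mean inhibition at least 40% but some replicate below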
EWS-Fli block = inhibitors of EWS/Fli oncoprotein transcriptional activity; A673 NR0B1-luciferase reporter, viability-normalised; inhibition, % at 12.6 µM; 350,000 tested, 0.67% active;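 active = mean inhibition of at least 50% after viability correction, with every replicate also passing that limit; inconclusive = mean reaches 50% but only one of two replicates passes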;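 also: firefly luciferase signal divided by Alamar Blue viability fluorescence both relative to DMSO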
HIV Env fusion = HIV envelope-mediated fusion inhibition; HeLa-JRFL Env/CEM21 cell fusion, luciferase; inhibition, % at 12.3 µM; AID 651610; 360,000 tested, 1.1% active;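 active = mean replicate inhibition score of at least 50 and every replicate individually at or above 50; inconclusive = only one of the two criteria met; inactive = mean below 50 and not all replicates reaching 50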
FN deposit inh = fibronectin deposition inhibition | AH1F fibroblasts, Alexa488-fibronectin deposition fluorescence, overnight | inhibition, % at 12.6 µM | 350,000 tested, 0.086% active;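 active = mean inhibition across replicates of 30% or more, regardless of how many single replicates reach that level; inconclusive = mean under 30% yet at least half of replicates reach 30%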
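Material: AH1F fibroblasts assembling fluorescent fibronectin matrix; amount: 10000 AH1F cells/well; medium: DMEM, 2% serum; reagent: Alexa488-fibronectin, 24 nM final in well; dosing: single compound dose, delivered by pin transfer; incubation: 1 h adhesion, overnight exposure; detection: fluorescence after three HBSS washes, excitation 485 nm, emission 525 nm; measure: fibronectin deposition inhibition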
F508del corr = CFTR F508del correction in bronchial cells; CFBE cells, YFP halide quenching; stimulated with forskolin plus potentiator P3; % fluorescence drop versus neutral controls; activity (quench increase), % at 7.58 µM; 350,000 tested, 0.36% active;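 active = mean added fluorescence quench of at least 8% versus neutral control, with both replicates also reaching 8%; inconclusive = only one of the mean or replicate conditions met; inactive = mean below 8% and not both replicates reaching 8%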;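 also: cells transiently co-express mutant CFTR-F508del with the halide-sensitive YFP; corrector assay measuring rescue of mutant channel to the surface after 24 h compound exposure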
Numbers stand for hits; [ ] = remark or other dose. An excerpt weighted towards active compounds, which were near 2.3% of everything screened.

Results for C[C@H](CO)N1C[C@H](C)[C@@H](CN(C)Cc2ccc(C(=O)O)cc2)Oc2ccc(NS(=O)(=O)c3ccc(Cl)cc3)cc2CC1=O ?
PGC1a acetyl inh: inactive; EWS-Fli block: inactive; HIV Env fusion: inactive; F508del corr: inactive

How did Cc1cccc(C(=O)N[C@H](C(=O)Nc2nc3ccccc3[nH]2)C(C)C)c1 do in these assays?
PAX8 reporter: inactive; EWS-Fli block: 56; HIV Env fusion: inactive; FN deposit inh: inactive; F508del corr: inactive

What do the screens show for `CC(C)NC(=O)N1C[C@@H]2C(c3ccc(Br)cc3)[C@H](C1)N2CC(F)(F)F` (stereo partly specified)?
FN deposit inh: inactive

Results for CC1=C(C(=O)OCc2ccc3c(c2)OCO3)C(c2ccccc2)NC(=O)N1 (stereo unspecified) ?
PGC1a acetyl inh: 55.5; HIV Env fusion: 107.1; FN deposit inh: inactive

What do the screens show for `CCN1[C@@H]2Cn3c(ccc(C4=CCCCC4)c3=O)[C@H]1[C@@H](C(=O)NC1Cc3ccccc3C1)[C@@H]2CO`?
PAX8 reporter: inactive; PGC1a acetyl inh: inactive; F508del corr: inactive

How did C[C@@H]1CN([C@H](C)CO)C(=O)c2cccc(NS(=O)(=O)c3ccc(F)cc3)c2O[C@H]1CN(C)Cc1ccc(-c2ccccc2)cc1 do in these assays?
PAX8 reporter: inactive; PGC1a acetyl inh: inactive; EWS-Fli block: inactive; HIV Env fusion: inactive; FN deposit inh: inactive; F508del corr: inactive

How did CCOC(=O)C1=C(C)N(C[C@@H]2CC[C@@H](Cc3ccc(-c4ccccc4)cc3)O2)C(=O)NC1c1ccc(-c2ccccc2)cc1 (stereo partly specified) do in these assays?
PAX8 reporter: inactive; PGC1a acetyl inh: inactive; EWS-Fli block: inactive; HIV Env fusion: 72; F508del corr: inactive

Results for COCc1cc(C)nc(SCC(=O)Nc2cccc(C)c2C)c1C#N ?
PGC1a acetyl inh: inactive; EWS-Fli block: inactive; F508del corr: inactive

How did COc1ccc(C(=O)Nc2ccc3ccccc3c2)cc1 do in these assays?
PAX8 reporter: inactive; PGC1a acetyl inh: inactive; EWS-Fli block: 61; HIV Env fusion: inactive; FN deposit inh: inactive; F508del corr: inactive

How did C[C@@H]1CN([C@H](C)CO)C(=O)c2cc(NS(=O)(=O)c3ccc(F)cc3)ccc2O[C@@H](C)CCCCO[C@@H]1CN(C)CC1CCCCC1 do in these assays?
PAX8 reporter: 101; PGC1a acetyl inh: inactive; EWS-Fli block: inactive; HIV Env fusion: inactive; F508del corr: inactive

Results for CC1(C)CC(N2CCN(c3ccccc3)CC2)=CC(=[N+]2CCCC2)C1 ?
PGC1a acetyl inh: inactive; HIV Env fusion: 81.0; FN deposit inh: inactive

How did C[C@H]1CN([C@@H](C)CO)C(=O)c2cccc(NS(=O)(=O)c3ccc(Cl)cc3)c2O[C@@H]1CN(C)Cc1ccc(C(F)(F)F)cc1 do in these assays?
PGC1a acetyl inh: inactive; EWS-Fli block: inactive; HIV Env fusion: 57.0[16.7 µM]; FN deposit inh: inactive; F508del corr: inactive

How did COc1ccc(-c2cn(CC[C@H]3CC[C@H](NC(=O)Cc4ccccn4)[C@@H](CO)O3)nn2)cc1 do in these assays?
PAX8 reporter: 85.7; PGC1a acetyl inh: inactive; EWS-Fli block: inactive; HIV Env fusion: inactive; F508del corr: inactive

How did O=C(/C=C/C(Cl)(Cl)Cl)Nc1ccc(Cl)cc1 do in these assays?
PAX8 reporter: inactive; PGC1a acetyl inh: inactive; EWS-Fli block: 52.6; HIV Env fusion: inactive; FN deposit inh: inactive; F508del corr: inactive

What do the screens show for `CO[C@@H]1CN(C)C(=O)c2ccc(NC(C)=O)cc2OC[C@@H](C)NC[C@@H]1C`?
FN deposit inh: inactive; F508del corr: inactive

Results for O=C(C[C@H]1CC[C@H](NC(=O)CN2CCOCC2)[C@@H](CO)O1)NC1CCCCC1 ?
PAX8 reporter: inactive; PGC1a acetyl inh: inactive; EWS-Fli block: inactive; HIV Env fusion: inactive; FN deposit inh: inactive; F508del corr: inactive

What do the screens show for `C[C@H]1CN([C@@H](C)CO)C(=O)c2cc(NS(=O)(=O)c3cccs3)ccc2O[C@H]1CN(C)S(=O)(=O)c1cccs1`?
PAX8 reporter: inactive; PGC1a acetyl inh: inactive; EWS-Fli block: inactive; HIV Env fusion: inactive; F508del corr: inactive

How did CN1CCN(C(=O)C[C@H]2C[C@@H]3c4cc(NC(=O)CC5CC5)ccc4O[C@@H]3[C@@H](CO)O2)CC1 do in these assays?
PGC1a acetyl inh: inactive; EWS-Fli block: inactive; FN deposit inh: inactive; F508del corr: inactive
